Reference: ChEMBL document CHEMBL4665690, “Proversilins A-E, Drimane-Type Sesquiterpenoids from the Endophytic Aspergillus versicolor” (J Nat Prod, 2020)

Legend:
Format in all cases: functional, cell-based
NCM460 = assay: Cytotoxicity against human NCM460 cells assessed as reduction in cell viability after 48 hrs by MTT assay; settings: NCM460, 48 h
Outline: (§1)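 Cells exposed 48 h to compounds at 0.0625 to 40 μM, with cisplatin and paclitaxel as positive controls. Survival read by MTT, absorbance at 570 nm. Data are means of three replicates. IC50 derived from a standard dose–response curve fit.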

SMMC-7721 = assay: Cytotoxicity against human SMMC-7721 cells assessed as reduction in cell viability after 48 hrs by MTT assay; settings: SMMC-7721, 48 h; outline: as §1
SW480 = assay: Cytotoxicity against human SW480 cells assessed as reduction in cell viability after 48 hrs by MTT assay; settings: SW480, 48 h; outline: as §1
HL-60 = assay: Cytotoxicity against human HL-60 cells assessed as reduction in cell viability after 48 hrs by MTT assay; settings: HL-60, 48 h; outline: as §1
MCF7 = assay: Cytotoxicity against human MCF7 cells assessed as reduction in cell viability after 48 hrs by MTT assay; settings: MCF7, 48 h; outline: as §1
A549 = assay: Cytotoxicity against human A549 cells assessed as reduction in cell viability after 48 hrs by MTT assay; settings: A549, 48 h; outline: as §1

| Compound | IC50 (NCM460) [µM] | IC50 (SMMC-7721) [µM] | IC50 (SW480) [µM] | IC50 (HL-60) [µM] | IC50 (MCF7) [µM] | IC50 (A549) [µM] |
| --- | --- | --- | --- | --- | --- | --- |
| C[C@]1(CO)CCC[C@]2(C)C3=C(CC[C@@H]12)C(=O)OC3 | > 40 | > 40 | > 40 | > 40 | > 40 | > 40 |
| CC(=O)N[C@H](CC(=O)O[C@@H]1CC(C)(C)[C@@H]2CCC3=C(COC3=O)[C@@]2(C)C1)c1ccccc1 | > 40 | 12.6 | 12.4 | 7.3 | 11.8 | 15 |
| CC(=O)N[C@H](CC(=O)OC[C@@]1(C)CCC[C@]2(C)C3=C(CC[C@@H]12)C(=O)OC3)c1ccccc1 | > 40 | > 40 | > 40 | > 40 | > 40 | > 40 |
| CC(=O)N[C@H](CC(=O)O[C@@H]1C[C@](C)(CO)[C@@H]2CCC3=C(COC3=O)[C@@]2(C)C1)c1ccccc1 | > 40 | > 40 | > 40 | > 40 | > 40 | > 40 |
| CC(=O)N[C@H](CC(=O)O[C@@H]1C[C@](C)(C=O)[C@@H]2CCC3=C(COC3=O)[C@@]2(C)C1)c1ccccc1 | > 40 | 19.4 | 16.4 | 9.9 | 18.3 | 28.4 |
| CC(=O)O[C@H]1C(=O)[C@@]2(C)[C@H]([C@H](OC(=O)c3ccccc3)[C@]3(O)C[C@H](OC(=O)[C@H](O)[C@@H](NC(=O)c4ccccc4)c4ccccc4)C(C)=C1C3(C)C)[C@]1(OC(C)=O)CO[C@@H]1C[C@@H]2O [PACLITAXEL] | < 0.008 | < 0.008 | < 0.008 | < 0.008 | < 0.008 | < 0.008 |
